Series [1] concerns Salmonella typhimurium. Put plainly: Antimutagenic activity in Salmonella Typhimurium TA100 assessed as protection against benzo[a]pyrene-induced mutation at 32 ug/plate after 2 days by modified Ames test. The format is functional, Salmonella enterica subsp. enterica serovar Typhimurium. To be noted: at 32 µg/plate. Background: The Ames test uses bacterial strains that need an amino acid and regain growth without it when mutated back.

Series [2] has as its system Salmonella typhimurium. Put plainly: Antimutagenic activity in Salmonella Typhimurium TA102 assessed as protection against hydrogen peroxide-induced mutation at 1 ug/plate after 2 days by modified Ames test. It counts as functional, Salmonella enterica subsp. enterica serovar Typhimurium. An outline of the steps: (§1)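 S. typhimurium TA102 grown 15 h at 37 °C in Oxoid Nutrient Broth No. 2 with shaking to about (1-2) × 10^8 cells/mL. Culture in histidine/biotin-supplemented top agar with 100 μg hydrogen peroxide and test compound. Plated on Vogel-Bonner E medium, 37 °C for 2 days. His+ revertants scored on 3 plates, averaged, and % protection taken relative to mutagen-induced revertants minus spontaneous revertants.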

Series [3] deals with Salmonella typhimurium. Put plainly: Antimutagenic activity in Salmonella Typhimurium TA100 assessed as protection against benzo[a]pyrene-induced mutation at 8 ug/plate after 2 days by modified Ames test. The format is functional, Salmonella enterica subsp. enterica serovar Typhimurium. To be noted: at 8 µg/plate.
Series [4] has as its system Salmonella typhimurium. Put plainly: Antimutagenic activity in Salmonella Typhimurium TA100 assessed as protection against benzo[a]pyrene-induced mutation at 4 ug/plate after 2 days by modified Ames test. It counts as functional, Salmonella enterica subsp. enterica serovar Typhimurium. An outline of the steps:
(§2)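 S. typhimurium TA100 grown 15 h at 37 °C in Oxoid Nutrient Broth No. 2 with shaking to about (1-2) × 10^8 cells/mL. Culture in histidine/biotin-supplemented top agar with 5 μg benzo(a)pyrene plus 50 μL S9 and test compound. Plated on Vogel-Bonner E medium, 37 °C for 2 days. His+ revertants scored on 3 plates, averaged, and % protection taken relative to mutagen minus spontaneous revertants.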

Series [5] concerns Salmonella typhimurium. Put plainly: Antimutagenic activity in Salmonella Typhimurium TA100 assessed as protection against benzo[a]pyrene-induced mutation at 2 ug/plate after 2 days by modified Ames test. It counts as functional, Salmonella enterica subsp. enterica serovar Typhimurium. The method, boiled down: as §2
Series [6] deals with Salmonella typhimurium. Put plainly: Antimutagenic activity in Salmonella Typhimurium TA102 assessed as protection against hydrogen peroxide-induced mutation at 2 ug/plate after 2 days by modified Ames test. It counts as functional, Salmonella enterica subsp. enterica serovar Typhimurium. An outline of the steps: as §1
In series [7] the test system is Salmonella typhimurium. Put plainly: Antimutagenic activity in Salmonella Typhimurium TA102 assessed as protection against hydrogen peroxide-induced mutation at 4 ug/plate after 2 days by modified Ames test. The format is functional, Salmonella enterica subsp. enterica serovar Typhimurium. The settings on record: at 4 µg/plate.
In series [8] the test system is Salmonella typhimurium. Put plainly: Antimutagenic activity in Salmonella Typhimurium TA100 assessed as protection against benzo[a]pyrene-induced mutation at 16 ug/plate after 2 days by modified Ames test. The format is functional, Salmonella enterica subsp. enterica serovar Typhimurium. The settings on record: at 16 µg/plate.
Series [9] has as its system Salmonella typhimurium. Put plainly: Antimutagenic activity in Salmonella Typhimurium TA102 assessed as protection against hydrogen peroxide-induced mutation at 8 ug/plate after 2 days by modified Ames test. It counts as functional, Salmonella enterica subsp. enterica serovar Typhimurium. To be noted: at 8 µg/plate.
The nature of series [10]: Cytotoxicity against Salmonella Typhimurium TA100 assessed as maximum non-toxic concentrations after 15 hrs by ELISA. To be noted: salmonella enterica subsp. enterica serovar typhimurium, Salmonella Typhimurium TA100 bacteria.

SMILES strings stand for the structures.

For the molecule `CC1=CC[C@@H](O)C(C)(C)[C@H]1CC/C(C)=C/COc1ccc2ccc(=O)oc2c1`, the Activity with Salmonella typhimurium [1] was 45%.
For the molecule `C#CC(C)(C)Oc1ccc2ccc(=O)oc2c1`, the Activity was 0% in the series with Salmonella typhimurium [2]; 25% in the series with Salmonella typhimurium [3]; 15% with Salmonella typhimurium [4]; 10% with Salmonella typhimurium [5]; 0% with Salmonella typhimurium [6]; 11% in the series with Salmonella typhimurium [7].
On to `CC(C)=CCOc1ccc2ccc(=O)oc2c1` [7-PRENYLOXYCOUMARIN], for which the Activity turned out to be 9% in the series on Salmonella typhimurium [2]; 36% in the series with Salmonella typhimurium [3]; 29% with Salmonella typhimurium [4]; 19% in the series on Salmonella typhimurium [5]; 14% with Salmonella typhimurium [6]; 17% with Salmonella typhimurium [7].
As to `COc1ccc2ccc(=O)oc2c1` [HERNIARIN], the Activity in the series on Salmonella typhimurium [2] was determined as 0%; in the series with Salmonella typhimurium [3] it was 36%; with Salmonella typhimurium [4], 28%; in the series on Salmonella typhimurium [5] it was 21%; in the series with Salmonella typhimurium [6], 10%; with Salmonella typhimurium [7] it was 11%.
Regarding `CC1(C)C=Cc2c(ccc3ccc(=O)oc23)O1` [SESALIN], the Activity turned out to be 20% in the series with Salmonella typhimurium [8]; 8% with Salmonella typhimurium [3]; 22% in the series with Salmonella typhimurium [9]; 1% in the series on Salmonella typhimurium [4]; 0% in the series on Salmonella typhimurium [6]; 8% in the series with Salmonella typhimurium [7].
Consider `O=c1ccc2ccc(OCC3CCCCC3)cc2o1` [UMBELLIFERONECYCLOHEXYLMETHYL ETHER], for which the Activity stood at 54% in the series with Salmonella typhimurium [8]; 44% in the series with Salmonella typhimurium [3]; 39% with Salmonella typhimurium [9]; 33% with Salmonella typhimurium [4]; 0% in the series with Salmonella typhimurium [6]; 5% in the series with Salmonella typhimurium [7]. Further, in [10], the MNTC at 15 h came to 16 µg/mL.
Take `O=c1ccc2ccc(O)cc2o1` [UMBELLIFERONE]: the Activity was determined as 39% in the series with Salmonella typhimurium [8]; 22% in the series on Salmonella typhimurium [3]; 28% in the series on Salmonella typhimurium [9]; 10% with Salmonella typhimurium [4]; 7% in the series on Salmonella typhimurium [6]; 13% in the series with Salmonella typhimurium [7].
